Measured values from ChEMBL document CHEMBL1154674, “Synthesis and evaluation of three 18F-labeled aminophenylbenzothiazoles as amyloid imaging agents” (J Med Chem, 2009).

Columns and labels:
Type in all cases: ADME, organism-based, Macaca mulatta
[1] = Drug level in normal rhesus monkey thalamus assessed as standard uptake value at 81.2 MBq, iv after 8 mins by microPET; conditions: in vivo
[2] = Drug level in normal rhesus monkey cerebellum assessed as standard uptake value at 81.2 MBq, iv after 8 mins by microPET; conditions: in vivo
Method in brief: (§1)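 One normal rhesus monkey, each tracer given iv via the vena saphena (81.2, 96.3 or 109.4 MBq), with 1 day between tracer injections. Dynamic brain μPET over 180 min used frames of 5 × 60 s, 5 × 120 s, 9 × 300 s and 12 × 600 s. Images were reconstructed by filtered back projection with a RAMP filter. Regional time-activity curves were expressed as SUV.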

[3] = Drug level in normal rhesus monkey white matter assessed as standard uptake value at 81.2 MBq, iv after 145 mins by microPET; conditions: in vivo
[4] = Drug level in normal rhesus monkey parietal cortex assessed as standard uptake value at 81.2 MBq, iv after 0.5 mins by microPET; conditions: in vivo
[5] = Drug level in normal rhesus monkey frontal cortex assessed as standard uptake value at 81.2 MBq, iv after 10 mins by microPET; conditions: in vivo
Method in brief: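 Single normal rhesus monkey; each tracer given iv via the vena saphena, with 1 day between tracer injections. Dynamic μPET ran 180 min (5×60 s, 5×120 s, 9×300 s, 12×600 s). Images were reconstructed by filtered back projection with a RAMP filter. Regional time-activity curves were expressed as SUV.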

[6] = Drug level in normal rhesus monkey thalamus assessed as standard uptake value at 81.2 MBq, iv after 95 mins by microPET; conditions: in vivo
[7] = Drug level in normal rhesus monkey parietal cortex assessed as standard uptake value at 81.2 MBq, iv after 2.5 mins by microPET; conditions: in vivo
[8] = Drug level in normal rhesus monkey thalamus assessed as standard uptake value at 81.2 MBq, iv after 12 mins by microPET; conditions: in vivo, 0.2 h
[9] = Drug level in normal rhesus monkey pons assessed as standard uptake value at 81.2 MBq, iv after 165 mins by microPET; conditions: in vivo, 2.75 h
[10] = Drug level in normal rhesus monkey white matter assessed as standard uptake value at 81.2 MBq, iv after 2.5 mins by microPET; conditions: in vivo
[11] = Drug level in normal rhesus monkey white matter assessed as standard uptake value at 81.2 MBq, iv after 75 mins by microPET; conditions: in vivo, 1.25 h
[12] = Drug level in normal rhesus monkey thalamus assessed as standard uptake value at 96.3 MBq, iv after 75 mins by microPET; conditions: in vivo, 1.25 h
[13] = Drug level in normal rhesus monkey white matter assessed as standard uptake value at 96.3 MBq, iv after 22.5 mins by microPET; conditions: in vivo, 0.375 h
[14] = Drug level in normal rhesus monkey parietal cortex assessed as standard uptake value at 96.3 MBq, iv after 105 mins by microPET; conditions: in vivo, 1.75 h
[15] = Drug level in normal rhesus monkey pons assessed as standard uptake value at 96.3 MBq, iv after 155 mins by microPET; conditions: in vivo
[16] = Drug level in normal rhesus monkey parietal cortex assessed as standard uptake value at 96.3 MBq, iv after 1.5 mins by microPET; conditions: in vivo, 0.025 h
[17] = Drug level in normal rhesus monkey pons assessed as standard uptake value at 96.3 MBq, iv after 57.5 mins by microPET; conditions: in vivo
[18] = Drug level in normal rhesus monkey parietal cortex assessed as standard uptake value at 96.3 MBq, iv after 47.5 mins by microPET; conditions: in vivo
[19] = Drug level in normal rhesus monkey white matter assessed as standard uptake value at 96.3 MBq, iv after 3.5 mins by microPET; conditions: in vivo
[20] = Drug level in normal rhesus monkey cerebellum assessed as standard uptake value at 96.3 MBq, iv after 4.5 mins by microPET; conditions: in vivo, 0.075 h; method in brief: as §1
[21] = Drug level in normal rhesus monkey cerebellum assessed as standard uptake value at 96.3 MBq, iv after 32.5 mins by microPET; conditions: in vivo; method in brief: as §1
[22] = Drug level in normal rhesus monkey thalamus assessed as standard uptake value at 109.4 MBq, iv after 52.5 mins by microPET; conditions: in vivo, 0.875 h
[23] = Drug level in normal rhesus monkey pons assessed as standard uptake value at 109.4 MBq, iv after 75 mins by microPET; conditions: in vivo, 1.25 h
[24] = Drug level in normal rhesus monkey white matter assessed as standard uptake value at 109.4 MBq, iv after 52.5 mins by microPET; conditions: in vivo, 0.875 h
[25] = Drug level in normal rhesus monkey frontal cortex assessed as standard uptake value at 109.4 MBq, iv after 0.125 mins by microPET; conditions: in vivo, 7 s
[26] = Drug level in normal rhesus monkey frontal cortex assessed as standard uptake value at 109.4 MBq, iv after 3.5 mins by microPET; conditions: in vivo; method in brief: as §1
[27] = Drug level in normal rhesus monkey frontal cortex assessed as standard uptake value at 109.4 MBq, iv after 9.5 mins by microPET; conditions: in vivo
[28] = Drug level in normal rhesus monkey cerebellum assessed as standard uptake value at 152.9 MBq, iv after 12 mins by microPET; conditions: in vivo, 0.2 h
Method in brief: (§2)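 One normal rhesus monkey received each tracer via the vena saphena, with 1 day between injections. Dynamic μPET ran 180 min for 18F tracers (5×60 s, 5×120 s, 9×300 s, 12×600 s) and 90 min for the 11C tracer (5×60 s, 5×120 s, 9×300 s, 3×600 s). Filtered back-projection reconstruction (RAMP filter) was used. Time-activity curves were drawn to give regional SUV.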

[29] = Drug level in normal rhesus monkey frontal cortex assessed as standard uptake value at 152.9 MBq, iv after 6 mins by microPET; conditions: in vivo, 0.1 h
Method in brief: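 Single normal rhesus monkey; tracer given iv via the vena saphena, 1 day apart from the other tracer injections. Dynamic μPET ran 90 min (5×60 s, 5×120 s, 9×300 s, 3×600 s). Images were reconstructed by filtered back projection with a RAMP filter. Regional time-activity curves were expressed as SUV.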

[30] = Drug level in normal rhesus monkey white matter assessed as standard uptake value at 152.9 MBq, iv after 22.5 mins by microPET; conditions: in vivo, 0.375 h
[31] = Drug level in normal rhesus monkey parietal cortex assessed as standard uptake value at 152.9 MBq, iv after 22.5 mins by microPET; conditions: in vivo, 0.375 h
[32] = Drug level in normal rhesus monkey white matter assessed as standard uptake value at 152.9 MBq, iv after 17.5 mins by microPET; conditions: in vivo
[33] = Drug level in normal rhesus monkey thalamus assessed as standard uptake value at 152.9 MBq, iv after 22.5 mins by microPET; conditions: in vivo, 0.375 h
[34] = Drug level in normal rhesus monkey cerebellum assessed as standard uptake value at 152.9 MBq, iv after 14 mins by microPET; conditions: in vivo; method in brief: as §2
[35] = Drug level in normal rhesus monkey pons assessed as standard uptake value at 152.9 MBq, iv after 8 mins by microPET; conditions: in vivo
[36] = Drug level in normal rhesus monkey thalamus assessed as standard uptake value at 152.9 MBq, iv after 0.5 mins by microPET; conditions: in vivo

For CNc1ccc2nc(-c3ccc([18F])cc3)sc2c1, the SUV [1] was 4.734, the SUV [2] was 2.781 and the SUV [3] was 3.888. The SUV [4] was 0.924, the SUV [5] was 5.813 and the SUV [6] was 5.301. The SUV [7] was 4.252, the SUV [8] was 4.684 and the SUV [9] was 4.946. It also gave an SUV [10] of 2.607 and an SUV [11] of 3.823.
For CN(C)c1ccc2nc(-c3ccc([18F])cc3)sc2c1, the SUV [12] was 2.19, the SUV [13] was 1.3 and the SUV [14] was 1.35. It also gave an SUV [15] of 1.87, an SUV [16] of 1.7 and an SUV [17] of 1.95. It also gave an SUV [18] of 1.72, an SUV [19] of 1.15 and an SUV [20] of 1.63. It also gave an SUV [21] of 1.46.
Work on Nc1ccc2nc(-c3ccc([18F])cc3)sc2c1 yielded an SUV [22] of 5.41, an SUV [23] of 4.79 and an SUV [24] of 3.54. For the same compound, the SUV [25] was -0.06, the SUV [26] was 4.99 and the SUV [27] was 5.43.
In the case of [11CH3]Nc1ccc(-c2nc3ccc(O)cc3s2)cc1 [PITTSBURGH COMPOUND B], the SUV [28] is reported as 2.252, the SUV [29] is reported as 2.184 and the SUV [30] is reported as 1.229. The SUV [31] was 1.453, the SUV [32] was 1.328 and the SUV [33] was 1.903. It also gave an SUV [34] of 2.11, an SUV [35] of 2.153 and an SUV [36] of 0.038.
